# Results reported in publication PMC6055826 (Chemistry (Weinheim an Der Bergstrasse, Germany), 2018).
# Experiments:
# [1] = Bidirectional Caco2 permeability assay, 24-well format; type: in vitro ADME; settings: human, Caco-2
# Outline: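 Caco-2 monolayers run bidirectionally in a 24-well format, measuring apparent permeability both apical-to-basolateral (A-B) and basolateral-to-apical (B-A). Efflux ratio calculated as Papp B-A divided by Papp A-B.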
# [2] = test system: freshly harvested rat hepatocytes (rHep); assay: Metabolic stability assay, freshly harvested rat hepatocytes; type: in vitro ADME; settings: predicted maximum oral bioavailability
# Outline: (§1)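 Metabolic stability measured in vitro in pooled liver microsomes (human, rat or mouse) or freshly harvested rat hepatocytes.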
# [3] = logD by reversed-phase HPLC; type: physicochemical; settings: pH 7.5
# Hydrolytic stability = type: physicochemical; settings: for Recovery [%] (pH): 24 hours with stirring
# Outline: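 Test compound stirred for 24 hours in buffer at each of three pH values: pH 1 in HCl buffer, pH 7 in phosphate-buffered saline, and pH 10 in sodium borate buffer. Stability expressed as recovery of test compound.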
# [4] = Metabolic stability assay, pooled human liver microsomes; type: in vitro ADME; settings: predicted maximum oral bioavailability
# Outline: as §1
# [5] = Metabolic stability assay, pooled mouse liver microsomes; type: in vitro ADME; settings: predicted maximum oral bioavailability
# Outline: as §1
# [6] = Metabolic stability assay, pooled rat liver microsomes; type: in vitro ADME; settings: predicted maximum oral bioavailability
# Outline: as §1
# [7] = pH 7 (phosphate-buffered saline)
Papp A→B [1],efflux ratio [1],F max rHep [%] [2],chromatographic logD [3],Recovery [%] (pH) (Hydrolytic stability; pH 1 (HCl buffer)),Recovery [%] (pH) (Hydrolytic stability; [7]),Recovery [%] (pH) (Hydrolytic stability; pH 10 (sodium borate buffer)),F max (h/r/m)-LMs [%] ([4]; listed as C00015),F max (h/r/m)-LMs [%] [5],F max (h/r/m)-LMs [%] [6],"hydrolytic stability (in words) (Hydrolytic stability; after 24 hours with stirring at pH 1, 7 and 10)",F max (h/r/m)-LMs [%] [4],F max (h/r/m)-LMs [%] ([4]; listed as C00021),Compound
36.3 ×10⁻⁶ cm/s,0.67,20%,2,100 (1) 100 (7) 100 (10) %,100 (1) 100 (7) 100 (10) %,100 (1) 100 (7) 100 (10) %,100%,83%,33%,–,–,–,"CS(=O)(=O)N=S(=O)(c1ccccc1)N1CCCCC1 (centres unmarked) [2 ea, N‐[Oxo(phenyl)(piperidin‐1‐yl)‐λ^6‐sulfanylidene]methanesulfonamide]"
19.2 ×10⁻⁶ cm/s,0.7,6.8%,3.7,56%,100%,91%,–,9.3%,10%,signs of hydrolysis at pH 1 and 10,19%,–,"O=S(=NC(F)(F)F)(c1ccccc1)N1CCCCC1 (centres unmarked) [2 cs, 1‐[S‐Phenyl‐N‐(trifluoromethyl)sulfonimidoyl]piperidine]"
25.2 ×10⁻⁶ cm/s,0.45,2.1%,4.3,100 (1) 100 (7) 100 (10) %,100 (1) 100 (7) 100 (10) %,100 (1) 100 (7) 100 (10) %,–,16%,0.5%,–,–,8.3%,O=S(=Nc1cccc(F)c1)(c1ccccc1)N1CCCCC1 (centres unmarked) [2 bc]
40.4 ×10⁻⁶ cm/s,0.57,19%,2.4,100 (1) 100 (7) 100 (10) %,100 (1) 100 (7) 100 (10) %,100 (1) 100 (7) 100 (10) %,–,47%,18%,–,84%,–,CN=S(=O)(c1ccccc1)N1CCCCC1 (centres unmarked) [2 cm]
